This note sets out measurements from ChEMBL document CHEMBL5154772, “Biological Investigation of a Water-Soluble Isoginkgetin-Phosphate Analogue, Targeting the Spliceosome with In Vivo Antitumor Activity” (J Med Chem, 2022).

Data set [1] is described as follows: Toxicity in C57BL/6 mouse assessed as change in spleen weight at 100 mg/kg, ip administered as single dose and measured after 15 days (reference value: 0.1 to 0.2 g). The class given is organism-based. The note with it: in vivo, 360 h, time 15 day. Summed up: (§1)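 Female C57BL/6 mice given one IP injection of 100 µL, at 50, 100, 250 or 500 mg/kg in sterile PBS, two mice per dose; PBS-injected controls. Behaviour checked right after and at 30 min. Body weight recorded every 2–3 days for 15 days, then liver, spleen and kidneys weighed.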

The target in data set [2] is Beta-1 adrenergic receptor (Homo sapiens) (UniProt P08588). In words: Antagonist activity at ADRB1 (unknown origin) at 10 uM. The class given is functional. On the set-up: scale not given: the % may be the effect or the level left. Summed up:
(§2)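 Single-concentration safety screen at 10 μM across a 47-target panel. GPCRs were run in antagonist mode and enzymes in inhibitor mode.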

Data set [3] is described as follows: Stability in mouse plasma assessed as compound remaining incubated up to 2 hrs by HPLC-MS/MS analysis. Format: ADME, cell-free. As to conditions: read-out: Stability. In outline:
(§3)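 Incubation in mouse or human plasma for up to 2 h, with compound remaining expressed as a percentage.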

Data set [4] can be described thus: Metabolic stability in human liver microsomes assessed as parent compound remaining incubated for 45 mins in presence of NADPH by HPLC-MS/MS analysis. The class given is ADME, Microsome. The note with it: read-out: Stability. Summed up: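 Incubation with mouse or human liver microsomes for 45 min, with or without NADPH. Remaining parent compound was quantified over time by HPLC-MS/MS and expressed as % remaining; intrinsic clearance is given in μL/min/mg protein.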

The target in data set [5] is Prostaglandin G/H synthase 1 (Homo sapiens) (UniProt P23219). Description: Inhibition of COX1 (unknown origin) at 10 uM.
Data set [6] is described as follows: Toxicity in C57BL/6 mouse assessed as change in liver weight at 250 mg/kg, ip administered as single dose and measured after 15 days (reference value: 1.2 to 1.3 g). The class given is organism-based. As to conditions: in vivo, 360 h, time 15 day. Summed up:
as §1

A short description of data set [7]: Antiproliferative activity against mouse MCA-205 cells assessed as decrease in cell viability at 10 uM measured after 72 hrs by MTT based colorimetric assay. The class given is functional.
Data set [8] deals with Delta-type opioid receptor (Homo sapiens) (UniProt P41143). Description: Antagonist activity at OPRD1 (unknown origin) at 10 uM. The class given is functional. On the set-up: scale not given: the % may be the effect or the level left. As to conditions: filed as antagonist. In outline:
as §2

The nature of data set [9]: Stability in human plasma assessed as compound remaining incubated up to 2 hrs by HPLC-MS/MS analysis. The class given is ADME, cell-free. As to conditions: read-out: Stability. In outline: as §3
The nature of data set [10]: Half life in C57BL/6J mouse at 0.711 mg/kg, iv administered as single dose measured up to 24 hrs. As to conditions: in vivo. Format: ADME, organism-based. In outline:
(§4)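 Single intravenous dose. Mice were male C57BL/6J, 12 per route; tail-vein blood was collected under sodium heparin, with 3 mice sampled at each pair of times (0.083/2, 0.25/4, 0.5/8, 1/24 h). Dogs were male beagles (n=3); jugular blood was collected under K2 EDTA predose and at 0.083, 0.25, 0.5, 1, 2, 4, 6, 8 and 24 h. Plasma was prepared from the samples.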

Data set [11] is described as follows: Toxicity in C57BL/6 mouse assessed as change in spleen weight at 250 mg/kg, ip administered as single dose and measured after 15 days (reference value: […]). The class given is organism-based. The note with it: in vivo, 360 h, time 15 day. Summed up:
as §1

Data set [12] is described as follows: Total clearance in Beagle dog at 26.76 mg/kg, iv administered as single dose measured up to 24 hrs. Format: ADME, organism-based, Canis lupus familiaris. The note with it: in vivo. In outline: as §4
The nature of data set [13]: Cmax in Beagle dog at 26.76 mg/kg, iv administered as single dose measured up to 24 hrs. Format: ADME, organism-based, Canis lupus familiaris. The arrangement: time < 24 hrs, dose 26.76 mg/kg, route iv. The note with it: in vivo. In outline:
as §4

Chain of Beta-1 adrenergic receptor (Homo sapiens) (P08588 whole entry, looked up): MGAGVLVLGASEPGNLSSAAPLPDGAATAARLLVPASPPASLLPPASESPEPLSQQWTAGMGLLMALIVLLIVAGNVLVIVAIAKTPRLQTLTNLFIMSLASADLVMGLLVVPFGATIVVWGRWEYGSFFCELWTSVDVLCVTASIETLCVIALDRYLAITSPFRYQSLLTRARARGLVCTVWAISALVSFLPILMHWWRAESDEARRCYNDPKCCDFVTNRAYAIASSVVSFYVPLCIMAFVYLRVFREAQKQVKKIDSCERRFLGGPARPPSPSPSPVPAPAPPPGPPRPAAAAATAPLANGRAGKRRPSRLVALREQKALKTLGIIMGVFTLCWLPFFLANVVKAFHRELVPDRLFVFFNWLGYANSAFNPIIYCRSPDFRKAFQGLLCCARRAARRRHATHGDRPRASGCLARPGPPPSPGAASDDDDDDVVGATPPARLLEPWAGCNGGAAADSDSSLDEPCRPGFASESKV
Chain of Delta-type opioid receptor (Homo sapiens) (P41143 whole entry): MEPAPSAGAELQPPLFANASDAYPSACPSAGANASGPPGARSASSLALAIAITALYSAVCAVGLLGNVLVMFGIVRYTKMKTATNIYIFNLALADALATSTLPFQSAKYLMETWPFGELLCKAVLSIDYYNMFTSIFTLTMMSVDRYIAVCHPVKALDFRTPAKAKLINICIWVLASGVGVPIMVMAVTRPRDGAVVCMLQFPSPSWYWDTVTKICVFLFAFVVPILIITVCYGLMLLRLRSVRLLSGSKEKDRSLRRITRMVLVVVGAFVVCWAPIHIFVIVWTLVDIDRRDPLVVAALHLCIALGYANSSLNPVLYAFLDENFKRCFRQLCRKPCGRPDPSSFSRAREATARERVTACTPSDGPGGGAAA

Take `COc1ccc(-c2cc(=O)c3c(O)cc(OP(=O)([O-])[O-])c(-c4cc(-c5cc(=O)c6c(O)cc(OP(=O)([O-])[O-])cc6o5)ccc4OC)c3o2)cc1.[Na+].[Na+].[Na+].[Na+]`: the Activity in [1] is 0.1 g; in [2], 35%; in data set [6] it was 0.9 g; in data set [7], 20%; in data set [8], 53%; in data set [11], 0.1 g. The remaining at 2 h came to 98.1% in [3] and 94.1% in data set [9]. In addition, in data set [4], the remaining at 0.75 h came to 60.8%. The compound further yielded an inhibition in data set [5] of 52.8%. This compound also showed a half-life in data set [10] of 66 min. The compound further had a clearance in [12] of 0.69 mL/min/kg. In data set [13], the peak level (Cmax) was 272 µg/mL.
